High-throughput results deposited in PubChem by several laboratories.
This is a sample that favours compounds with a hit; in the whole collection about 4.5% have one here.
PERK inh: human PERK inhibition, primary cell-based screen. inhibition, % at 5.6 µM. Q9NZJ5. CHO PERK-DD fusion, SEAP luminescence translation reporter. 220,000 compounds, 0.17% hits;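 active means inhibition above the mean inhibition of all tested compounds plus 3 SD, set separately per screening campaign, cut at about 2.9% in these data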;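 further: PERK kinase domain activated by AP20187 dimerizer at 100 nM; 0% = DMSO with dimerizer and 100% = rapamycin at 8.4 µM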
AHR activator: human AHR activation; AHR-responsive luciferase reporter cells, luminescence; P35869; activation, % at 5 µM; 320,000 compounds, 2.5% hits; in the data active means activation above about 47%;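 further: 0% = vehicle wells and 100% = reference agonist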
NF-kB neuron act: compounds increasing NF-kB expression in human neuronal cells; NF-kB reporter expression; stronger effect = higher value; fold change at 12.5 µM; 190,000 compounds, 1.6% hits; AID 1239; in the data active means fold change above about 3.3
MDM2 E3 inh: inhibitors of human Mdm2 E3 ubiquitin ligase | 210,000 compounds, 0.11% hits | cell-based MDM2 ubiquitination luciferase reporter, 2 h; 0 = plate control, 100 = twice control, blank-subtracted | signal enhancement, % at 5 µM | Q00987;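 active means signal enhancement of 30% or more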;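 further: luminescence tracks abundance of the self-degrading MDM2-luciferase fusion protein; higher signal means inhibition of MDM2 E3 ligase activity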
Target sequence (Q00987 whole entry, looked up, the tested form may be a part): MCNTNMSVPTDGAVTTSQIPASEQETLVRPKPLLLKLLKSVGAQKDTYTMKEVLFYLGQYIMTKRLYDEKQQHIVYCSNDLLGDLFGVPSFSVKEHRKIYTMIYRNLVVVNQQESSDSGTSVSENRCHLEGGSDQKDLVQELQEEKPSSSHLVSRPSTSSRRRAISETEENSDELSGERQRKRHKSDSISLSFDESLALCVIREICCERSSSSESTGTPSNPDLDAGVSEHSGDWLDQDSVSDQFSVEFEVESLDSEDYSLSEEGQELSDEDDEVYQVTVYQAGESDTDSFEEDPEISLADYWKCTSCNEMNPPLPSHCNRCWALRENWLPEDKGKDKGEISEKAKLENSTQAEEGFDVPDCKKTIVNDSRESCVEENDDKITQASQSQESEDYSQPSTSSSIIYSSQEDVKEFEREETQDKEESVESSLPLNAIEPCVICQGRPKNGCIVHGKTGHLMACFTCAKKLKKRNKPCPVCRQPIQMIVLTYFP
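Material: stable MDM2–luciferase fusion reporter cells / Quantity: 2000 cells/well / Dosing: single 5 µM compound dose, 0.2% final DMSO / Buffer or medium: DMEM / Schedule: 4 h cell settling then 2 h compound exposure, 37 °C / Detection: luminescence with SteadyLite reagent, 15 min at room temperature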
STAT1 act: STAT1 signaling activation. 200,000 compounds, 2.6% hits. NIH 3T3 STAT1-luciferase reporter, IFN-gamma, luminescence; 100% = IFN-gamma alone, no compound. activation (% of control), % at 5.5 µM. AID 932;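 active means activation above the screen-wide mean activation plus 3 SD, cut at about 130% in these data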;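 further: raw ratio to IFN-gamma control signal so 100% means no change and 0% no light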
APP 5'UTR act: APP 5'UTR luciferase reporter activation. SH-SY5Y APP 5'UTR luciferase reporter, luminescence; zero percent = DMSO vehicle wells. activation, % at 2 µM. 190,000 compounds, 1% hits. AID 1276;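 active means activation above a set limit, based on mean plus 3 SD of controls, cut at about 140% in these data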
* hit, by the source's call; · = not tested or not shown.

SMILES	PERK inh	AHR activator	NF-kB neuron act	MDM2 E3 inh	STAT1 act	APP 5'UTR act
Cc1ccc(C(=O)Nc2cccc(C(F)(F)F)c2)cc1Nc1ccccn1	·	50*	·	9	·	·
CCOC(=O)c1c(C)[nH]c(C(=O)COC(=O)c2[nH]c(C)c(C(C)=O)c2C)c1C	-1	4	0.83	-9	81	14
Cc1ccc(-c2cc3ncc(C#N)c(N)n3n2)cc1	1	13	1	-11	130*	76
CCN(CC)C(=O)Oc1ccc(Br)cc1C(=O)Nc1ccc(F)cc1F	0	89*	·	-12	·	·
CN(C)c1ccc(/C=c2\sc3n(c2=O)CCCN=3)cc1	-1	-18	5.7*	-43	150*	142*
Cc1nnc(-c2cnn(C)c2N)n1CCCN(C)C	2	14	1.1	-5	99	4
C/C(=C\C(=O)c1ccc(C)cc1)Nc1cccc(O)c1	2	5	1.4	-29	101	157*
Nc1nc(SCc2ccccc2Cl)ns1	1	1	1.1	3	103	14
COc1ccc(C(=O)NNC(=O)COc2ccc(Cl)cc2)c(OC)c1	·	73*	·	·	·	·
O=[N+]([O-])c1ccc2nc(NS(=O)(=O)c3ccc(F)cc3)sc2c1	·	0	·	·	·	·
O=C1C(=O)N(Cc2ccco2)C(c2cccs2)/C1=C(\O)c1cccc([N+](=O)[O-])c1 (stereo not drawn)	1	0	·	-16	·	·
O=C(CSc1ccc2ccccc2n1)NCc1ccc2c(c1)OCO2	0	64*	1.2	-16	99	16
CCn1nnc(NC(=O)c2cccnc2)n1	0	2	1.3	-11	93	1
O=C(Nc1ccc2c(c1)CN(Cc1ccc(CO)o1)CC2)c1ccc(C(F)(F)F)cc1	·	55*	·	·	·	·
Cc1cccc(NC(=O)CCSc2ccccn2)c1	0	-1	1.5	2	106	16
Cc1ccc(NC(=O)Nc2ccc3c(c2)N(C)C(=O)CS3)nc1	-1	-2	1.1	·	129*	-1
Cc1cc(C)c2nc(-n3nc(C)cc3N)cc(C)c2c1	1	44	1.8	1	143*	91
C=CCn1c(C)nc2c(sc3nc4c(cc32)COC(C)(C)C4)c1=O	0	0	·	-12	·	·
Nc1ccc2nc(SCc3ccccc3F)sc2c1	0	26	·	-25	·	·
COc1cc(/C=N/NC(=O)/C(=C\c2ccc3c(c2)OCO3)NC(=O)c2ccccc2)ccc1O	0	69*	0.93	-4	97	16
O=C(CN1CCSC1=O)N1CCN(S(=O)(=O)c2ccccc2)CC1	·	-1	·	·	·	·
COc1ccc(S(=O)(=O)N2CCN(C(=O)c3sccc3-c3ccccc3)CC2)cc1	·	1	·	·	·	·
COc1ccc2nc(NC(=O)CCNC(=O)c3ccco3)sc2c1	·	14	·	·	·	·
Clc1cccc(Nc2nc(-c3cccnc3)cs2)c1	0	55*	2.6	-5	139*	76
CC(C)NC(=O)c1cc2c(-c3ccc(Cl)cc3)nn(C)c2s1	1	59*	1	-10	95	-12
SMILES	PERK inh	AHR activator	NF-kB neuron act	MDM2 E3 inh	STAT1 act	APP 5'UTR act
CC1CC(C)CN(C(=S)Nc2ccc(SC(F)F)cc2)C1 (stereo not drawn)	0	6	0.98	-12	105	-3
Cc1nn(-c2ccc3ccccc3c2)c(=O)c2ccccc12	-1	45	3.2	-10	149*	142*
Cc1[nH]c2ccccc2c(=O)c1C(=O)/C=C/c1ccccc1	0	-2	·	-19	·	·
CCNc1nc(Nc2ccc(C)c(Cl)c2)c2cnn(C)c2n1	·	54*	·	·	·	·
CC(C)OCCCN(C)C1CCN(S(=O)(=O)c2ccc(-c3cc(C(F)(F)F)no3)s2)CC1	·	0	·	·	·	·
COc1cc(NC(=O)c2ccccc2)c(OC)cc1Cl	0	69*	1	1	100	8
CC(C(=O)N1CCc2ccccc21)N1CCN(S(=O)(=O)c2cccs2)CC1 (stereo not drawn)	·	3	·	·	·	·
CCC(CO)Nc1ncnc2c1cnn2-c1ccc(Cl)cc1 (stereo not drawn)	0	-7	0.69	-34	147*	162*
COc1ccc(S(=O)(=O)N(CC(=O)NCc2ccco2)c2ccccc2OC)cc1	·	-1	·	·	·	·
O=C(CSc1nc2c(sc3ccccc32)c(=O)n1CCc1ccccc1)NCc1ccco1	0	3	1.1	-12	100	3
O=C(NC(=S)Nc1ccccc1N1CCCCC1)c1ccco1	1	15	0.8	-5	107	27
